From PMC4817271 (Journal of medicinal chemistry, 2015)
pIC50: −log10 of the molar value.

Legend:
rat mGlu2 = rat mGlu2 (Rattus norvegicus, UniProt P31421); assay: Calcium mobilization mGlu2 assay; format: cell-based; conditions: for pIC50: average of n ≥ 3
Summary of the method: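 Fluorescence calcium-mobilization read-out in a cell line stably co-expressing rat mGlu2 and the promiscuous G-protein Gα15. Test compound was applied up to 30 μM, and NAM activity was measured as inhibition of the glutamate response. Values are the average of n=3. LLE = pIC50 − cLogP, with cLogP calculated by software.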

[1] = Rat plasma protein binding; format: in vitro ADME
[2] = Intrinsic clearance in rat liver microsomes, predicted hepatic clearance; format: in vitro ADME
Summary of the method: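 Test compound was incubated with rat liver microsomes to give intrinsic clearance (CLint), which was converted to predicted hepatic clearance. Compounds were binned against hepatic blood flow: low (<1/3), moderate (1/3 to 2/3) or high (>2/3).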

[3] = Protein binding in rat brain homogenates; format: in vitro ADME; conditions: brain homogenate
[4] = Rat iv cassette PK tissue distribution; format: in vivo; conditions: 0.2 mg/kg
Summary of the method: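 Cassette dosing in rats: iv at 0.2 mg/kg per compound, as a solution in 8% EtOH, 30% PEG 400 and 62% DMSO (2 mg/mL total), n=2. Single time point brain and plasma sampling at 15 min after dose. Kp = total brain/total plasma; Kp,uu = (brain fu × total brain)/(plasma fu × total plasma).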

P-gp (MDR1) = P-gp (MDR1) (Homo sapiens, UniProt P08183); assay: Permeability in MDR1-MDCK cells; format: in vitro ADME; conditions: dog (MDCK cells), human MDR1 expressed
Sequence of P-gp (MDR1) (P08183 whole entry): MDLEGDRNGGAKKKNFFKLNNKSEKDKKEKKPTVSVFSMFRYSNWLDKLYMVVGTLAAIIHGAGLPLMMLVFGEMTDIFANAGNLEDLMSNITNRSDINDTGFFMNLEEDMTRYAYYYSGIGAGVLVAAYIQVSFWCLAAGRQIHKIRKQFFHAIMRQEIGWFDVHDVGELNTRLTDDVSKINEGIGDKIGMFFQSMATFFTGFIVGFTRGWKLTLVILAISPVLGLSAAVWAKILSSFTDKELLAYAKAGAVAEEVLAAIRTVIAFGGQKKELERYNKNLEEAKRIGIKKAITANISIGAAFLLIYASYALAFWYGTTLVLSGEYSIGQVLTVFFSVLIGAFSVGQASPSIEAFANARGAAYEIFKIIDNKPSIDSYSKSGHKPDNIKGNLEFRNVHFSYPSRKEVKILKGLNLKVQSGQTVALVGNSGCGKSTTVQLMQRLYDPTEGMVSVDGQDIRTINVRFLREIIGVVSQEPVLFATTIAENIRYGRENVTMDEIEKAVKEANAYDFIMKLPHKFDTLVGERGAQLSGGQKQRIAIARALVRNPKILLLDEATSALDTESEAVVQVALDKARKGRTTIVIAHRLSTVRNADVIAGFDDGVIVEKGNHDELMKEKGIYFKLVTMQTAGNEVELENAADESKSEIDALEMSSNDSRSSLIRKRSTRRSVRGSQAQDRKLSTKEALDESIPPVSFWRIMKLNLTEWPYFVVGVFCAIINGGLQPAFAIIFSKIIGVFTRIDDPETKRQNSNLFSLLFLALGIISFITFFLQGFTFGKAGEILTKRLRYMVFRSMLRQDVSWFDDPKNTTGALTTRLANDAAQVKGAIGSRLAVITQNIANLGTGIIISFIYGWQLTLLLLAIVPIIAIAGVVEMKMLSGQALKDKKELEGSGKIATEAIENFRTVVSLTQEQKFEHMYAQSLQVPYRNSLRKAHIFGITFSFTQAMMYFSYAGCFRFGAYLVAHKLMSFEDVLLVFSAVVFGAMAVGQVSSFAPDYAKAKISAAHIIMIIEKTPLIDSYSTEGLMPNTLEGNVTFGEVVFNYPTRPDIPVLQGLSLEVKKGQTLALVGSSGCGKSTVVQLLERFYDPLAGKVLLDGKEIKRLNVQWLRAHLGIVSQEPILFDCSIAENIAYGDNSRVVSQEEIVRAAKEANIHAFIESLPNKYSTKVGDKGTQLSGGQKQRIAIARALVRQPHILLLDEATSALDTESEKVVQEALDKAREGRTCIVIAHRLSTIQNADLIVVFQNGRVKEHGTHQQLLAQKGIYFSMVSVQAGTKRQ

[5] = tested on: other members of the mGlu family; assay: Fold-shift selectivity experiments versus other mGlus; format: cell-based; conditions: effect of 10 μM compound on orthosteric agonist CRC
human M1 = target: T1, human M1 (Homo sapiens, UniProt P11229); assay: Human M1 functional assay; format: cell-based; conditions: up to the highest concentration tested (30 μM)
T1 sequence (P11229 1-460): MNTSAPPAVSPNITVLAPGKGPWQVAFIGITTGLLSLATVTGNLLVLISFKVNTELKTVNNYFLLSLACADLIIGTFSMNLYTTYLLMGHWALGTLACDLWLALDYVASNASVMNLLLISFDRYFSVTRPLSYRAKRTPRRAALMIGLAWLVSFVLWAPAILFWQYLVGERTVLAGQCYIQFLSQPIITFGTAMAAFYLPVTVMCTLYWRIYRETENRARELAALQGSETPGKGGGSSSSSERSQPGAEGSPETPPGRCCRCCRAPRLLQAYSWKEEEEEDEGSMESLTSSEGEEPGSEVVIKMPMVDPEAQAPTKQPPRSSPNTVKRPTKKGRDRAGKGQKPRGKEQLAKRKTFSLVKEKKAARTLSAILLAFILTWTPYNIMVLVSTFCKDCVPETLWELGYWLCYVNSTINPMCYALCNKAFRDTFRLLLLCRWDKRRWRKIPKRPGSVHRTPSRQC

[6] = tested on: panel of 68 clinically relevant GPCRs, ion channels, kinases, and transporters; assay: Radioligand binding assay panel; conditions: 10 μM; significant = more than 50% inhibition of radioligand binding
Rat IV PK = format: in vivo
Summary of the method: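 Rats received test compound iv at 0.2 mg/kg as a solution in 9% EtOH, 38% PEG 400 and 53% DMSO (1 mg/mL dosing solution), n=2. Plasma time course gave half-life, plasma clearance and volume of distribution at steady state.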

[7] = Rat IP tissue distribution; format: in vivo
Summary of the method: (§1)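 Single time point tissue distribution in mice or rats (n=2). Test compound was given ip at 30 mg/kg as a fine homogeneous suspension in 10% Tween-80 in water. Brain and plasma concentrations were taken 15 min after dosing. Kp = total brain/total plasma; Kp,uu = unbound brain (brain fu × total brain)/unbound plasma (plasma fu × total plasma).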

[8] = Mouse IP tissue distribution; format: in vivo
Summary of the method: as §1

[9] = Mouse IP tissue distribution with P-gp inhibitor 109 pretreatment; format: in vivo
Summary of the method: (§2)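 Mice were pretreated with the P-gp inhibitor elacridar at 20 mg/kg 1 h before the test compound. Test compound was given ip at 30 mg/kg as a fine homogeneous suspension in 10% Tween-80 in water (n=2). Brain and plasma were sampled 15 min after dosing. Kp = total brain/total plasma; Kp,uu = (brain fu × total brain)/(plasma fu × total plasma).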

P-gp = assay: as above; format: in vivo; conditions: mouse, brain, ip, with 109 (elacridar), 20 mg/kg, dosed 1 h before compound 58
Summary of the method: as §2

[10] = Mouse plasma protein binding; format: in vitro ADME
[11] = Protein binding in mouse brain homogenates; format: in vitro ADME; conditions: brain homogenate
[12] = rat ip 30 mg/kg, 15 min after dose
[13] = mouse ip 30 mg/kg, 15 min after dose
[14] = mouse ip 30 mg/kg, 15 min after dose, 109 dosed 1 h prior at 20 mg/kg

Sequence of rat mGlu2 (P31421 19-872): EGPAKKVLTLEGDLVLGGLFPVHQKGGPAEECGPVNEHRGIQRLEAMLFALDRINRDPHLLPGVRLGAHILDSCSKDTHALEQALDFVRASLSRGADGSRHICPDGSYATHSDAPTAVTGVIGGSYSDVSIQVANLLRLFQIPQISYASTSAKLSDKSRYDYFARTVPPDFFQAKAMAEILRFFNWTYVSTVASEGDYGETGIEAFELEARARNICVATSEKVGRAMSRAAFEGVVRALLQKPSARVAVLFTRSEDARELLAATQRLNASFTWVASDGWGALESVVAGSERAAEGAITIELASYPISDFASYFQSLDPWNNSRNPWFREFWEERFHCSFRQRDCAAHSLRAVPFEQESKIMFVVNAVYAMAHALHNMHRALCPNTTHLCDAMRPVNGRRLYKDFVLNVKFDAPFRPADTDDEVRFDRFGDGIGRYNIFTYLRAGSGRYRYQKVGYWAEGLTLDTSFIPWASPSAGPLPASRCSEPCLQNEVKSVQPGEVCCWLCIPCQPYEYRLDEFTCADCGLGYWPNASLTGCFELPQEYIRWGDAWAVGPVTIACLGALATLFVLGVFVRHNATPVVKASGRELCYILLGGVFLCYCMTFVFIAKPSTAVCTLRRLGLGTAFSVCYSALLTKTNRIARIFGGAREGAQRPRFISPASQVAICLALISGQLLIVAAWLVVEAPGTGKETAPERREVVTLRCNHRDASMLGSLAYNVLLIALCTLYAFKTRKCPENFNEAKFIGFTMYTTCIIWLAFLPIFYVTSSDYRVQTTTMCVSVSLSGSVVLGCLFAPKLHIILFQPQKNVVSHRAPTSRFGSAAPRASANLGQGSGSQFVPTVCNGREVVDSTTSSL

LLE (rat mGlu2; LLE = pIC50 – cLogP): 3.59 | % Glu max ± SEM (rat mGlu2; amplitude of response in presence of 30 μM test compound as percentage of maximal response (100 μM glutamate)): 1.48 ± 0.29% | pIC50 (rat mGlu2; mGlu2 IC50, calcium mobilization): 6.68 | pIC50 (rat mGlu2; mGlu2 pIC50 ± SEM, calcium mobilization): 6.69 | unbound in rat plasma [1]: approximately 30% | fraction unbound ([1]; rat, plasma): 0.306 | predicted hepatic clearance group ([2]; binned from CLint in rat liver microsomes): low–moderate | rat CLhep ([2]; predicted hepatic clearance based on CLint in rat liver microsomes): 1.47 L/h/kg | fraction unbound [3]: 0.191 | fraction unbound ([3]; mouse): 0.25 to 0.3 | Kp at 0.25 h ([4]; brain): 0.32 | Kp uu at 0.25 h ([4]; brain): 0.23 | concentration at 15 min ([4]; brain): 0.018 µM | concentration at 15 min ([4]; plasma): 0.0569 µM | Papp A→B (P-gp (MDR1)): 15.4 nm/s | Papp B→A (P-gp (MDR1)): 797 nm/s | efflux ratio (P-gp (MDR1)): 52 | human M1 activity (human M1): no activity | clearance in vivo (Rat IV PK; rat iv time course study): high clearance | Vd (Rat IV PK; rat, plasma, iv, 0.2 mg/kg): 13.3 L/kg | clearance (Rat IV PK; rat, plasma, iv, 0.2 mg/kg): 4.55 L/h/kg | half-life (Rat IV PK; rat, plasma, iv, 0.2 mg/kg, half-life, rat iv time course study): ~2 h | half-life (Rat IV PK; rat, plasma, iv, 0.2 mg/kg, t1/2, rat iv 0.2 mg/kg): 2.35 h | brain concentration [7, 12]: 0.76 µM | plasma concentration [7, 12]: 3.9 µM | Kp at 0.25 h ([7]; rat, brain, ip, 30 mg/kg): 0.2 | Kp uu at 0.25 h ([7]; rat, brain, ip, 30 mg/kg): 0.12 | concentration at 15 min ([7]; rat, brain, ip, 30 mg/kg, unbound brain concentration, rat ip 30 mg/kg): 0.145 µM | brain concentration [8, 13]: 716 nm | plasma concentration [8, 13]: 1820 nm | Kp at 0.25 h ([8]; mouse, brain, ip, 30 mg/kg): 0.39 | Kp uu at 0.25 h ([8]; mouse, brain, ip, 30 mg/kg): 0.32 | concentration at 15 min ([8]; mouse, brain, ip, 30 mg/kg, brain concentration, mouse ip 30 mg/kg): 0.716 µM | concentration at 15 min ([8]; mouse, brain, ip, 30 mg/kg, unbound brain concentration, mouse ip 30 mg/kg): 0.184 µM | unbound brain exposure relative to mGlu2 IC50 ([9]; 30 mg/kg ip with P-gp inhibitor pretreatment): more than 5 fold | increase of exposure in the brain after pretreatment with 109 (elacridar) ([9]; mouse ip 30 mg/kg): more than 6 fold | brain concentration [9, 14]: 4580 nm | plasma concentration [9, 14]: 2160 nm | Kp at 15 min (P-gp): 2.1 | Kp uu at 15 min (P-gp): 1.7 | fraction unbound [10]: 0.315 | fraction unbound [11]: 0.257
SMILES: C[C@@H]1CN(Cc2ccc3c(c2)c(=O)c(C(N)=O)cn3-c2ccc(F)cc2)C[C@H](C)O1 [Compound 58, 6-((cis-2,6-Dimethylmorpholino)methyl)-1-(4-fluorophenyl)-4-oxo-1,4-dihydroquinoline-3-carboxamide]
activity at the other mGlus [5]: no activity | ancillary pharmacology, radioligand binding panel responses [6]: no significant responses
